Active and inactive are the calls of the source. No cut-off for these calls is given here.
What was measured:
[1] = Drug concentration in wildtype mouse plasma at 600 ppm administered as rodent chow starting from 1.5 months and measured after 5 months; format: ADME, cell-free; details: route po, time 3.5 months
Procedure, shortened: (§1)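 WT or 5xFAD mice were fed PLX3397 in AIN-76A chow at 600 ppm or 75 ppm from 1.5 to 5 months of age. Terminal brain and plasma drug concentrations were determined at study end.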

[2] = Drug concentration in 5XFAD mouse brain at 600 ppm administered as rodent chow starting from 1.5 months and measured after 5 months; format: ADME, tissue-based; details: route po, time 3.5 months, read-out: Ct; procedure, shortened: as §1
Aurora kinase C = Aurora kinase C (Homo sapiens, UniProt Q9UQB9); experiment: Inhibition of AURKC (unknown origin)
Activin receptor type-1B = Activin receptor type-1B (Homo sapiens, UniProt P36896); experiment: Inhibition of ACVR1B (unknown origin)
[3] = biological target: Tyrosine-protein kinase BTK (Homo sapiens, UniProt Q06187); experiment: Inhibition of BTK (unknown origin)
[4] = biological target: Calcium/calmodulin-dependent protein kinase type II subunit alpha (Homo sapiens, UniProt Q9UQM7); experiment: Inhibition of CAMK2A (unknown origin)
[5] = Inhibition of CDK2/CyclinA (unknown origin); set-up: species or system Homo sapiens
[6] = biological target: Cyclin-dependent kinase 5/CDK5 activator 1 (Homo sapiens, UniProt Q00535); experiment: Inhibition of CDK5_p25 (unknown origin); format: protein-complex assay
[7] = biological target: Tyrosine-protein kinase Mer (Homo sapiens, UniProt Q12866); experiment: Inhibition of MERTK (unknown origin)
[8] = biological target: Serine/threonine-protein kinase PAK 4 (Homo sapiens, UniProt O96013); experiment: Inhibition of PAK4 (unknown origin)
[9] = biological target: Protein kinase C alpha type (Homo sapiens, UniProt P17252); experiment: Inhibition of PRKCA (unknown origin)
[10] = biological target: cGMP-dependent protein kinase 2 (Homo sapiens, UniProt Q13237); experiment: Inhibition of PRKG2 (unknown origin)
[11] = biological target: Rho-associated protein kinase 2 (Homo sapiens, UniProt O75116); experiment: Inhibition of ROCK2 (unknown origin)
[12] = biological target: Ribosomal protein S6 kinase alpha-1 (Homo sapiens, UniProt Q15418); experiment: Inhibition of RPS6KA1 (unknown origin)
[13] = biological target: Ribosomal protein S6 kinase alpha-3 (Homo sapiens, UniProt P51812); experiment: Inhibition of RPS6KA3 (unknown origin)
Angiopoietin-1 receptor = Angiopoietin-1 receptor (Homo sapiens, UniProt Q02763); experiment: Inhibition of TEK (unknown origin)
[14] = biological target: Tyrosine-protein kinase receptor TYRO3 (Homo sapiens, UniProt Q06418); experiment: Inhibition of TYRO3 (unknown origin)
[15] = Half-life in male rat at 1.13 mg/kg, iv administered as single dose; format: ADME, organism-based; details: in vivo
[16] = Cmax in dog at 45 mg/kg, po administered as single dose via gavage; format: ADME, organism-based, Canis lupus familiaris; details: in vivo
[17] = Ratio of drug concentration in 5XFAD mouse brain to plasma at 1200 ppm administered as rodent chow for 180 days; format: ADME, cell-free; details: brain and plasma, route po, time 180 day, read-out: BPR
Mus musculus [18] = experiment: Antialzheimer activity in 5XFAD mouse assessed as number of Iba positive cells per FOV in somatosensory cortex at 1200 ppm administered as rodent chow starting from 1.5 months and measured after 7 months (reference value: 335 to 848); format: functional; details: route po, time 5.5 months, 4015 h
[19] = Toxicity in wildtype mouse assessed as time spent in closed arm at 1200 ppm administered as rodent chow for 10 to 24 weeks by Elevated plus maze test (reference value: 73.3 to 220.6 sec); details: in vivo, po, time 10-24 weeks
[20] = Toxicity in wildtype mouse assessed as time spent in perimeter zone at 1200 ppm administered as rodent chow for 10 to 24 weeks by Open field test (reference value: 223.8 to 267.6 sec); details: in vivo, po, time 10-24 weeks
Mus musculus [21] = experiment: Antialzheimer activity in 5XFAD mouse assessed as amyloidbeta42 level in detergent insoluble thalamus fraction measured per microgram protein at 1200 ppm administered as rodent chow starting from 1.5 months and measured after 7 months by ELISA (reference value: 905.886 to 11631931 pg); format: functional; details: route po, time 5.5 months, 4015 h
[22] = Effect on Csf1r RPKM gene expression in wild type mouse thalamus at 1200 ppm administered as rodent chow starting from 1.5 months and measured after 7 months by RNA-Seq analysis (reference value: 19.596 to 21.371 RPKM); format: functional; details: route po, time 5.5 months, 4015 h
[23] = Effect on ccl6 gene expression in wild type mouse hippocampus at 1200 ppm administered as rodent chow starting from 1.5 months and measured after 7 months by RNA-Seq analysis (reference value: 0.451 to 0.597 RPKM); format: functional; details: route po, time 5.5 months, 4015 h
[24] = Effect on ccl6 gene expression in 5XFAD mouse thalamus at 1200 ppm administered as rodent chow starting from 1.5 months and measured after 7 months by RNA-Seq analysis (reference value: 3.667 to 7.093 RPKM); format: functional; details: route po, time 5.5 months, 4015 h
[25] = Effect on Clec7a gene expression in 5XFAD mouse hippocampus at 1200 ppm administered as rodent chow starting from 1.5 months and measured after 7 months by RNA-Seq analysis (reference value: 4.246 to 7.511 RPKM); format: functional; details: route po, time 5.5 months, 4015 h
Procedure, shortened: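 WT and 5xFAD mice were treated with 1200 ppm PLX5622 chow or control chow from 1.5 to 7 months of age. Brains were microdissected into cortex, hippocampus and thalamus, and RNA was extracted from tissue powder. Whole-transcriptome RNA-Seq libraries were sequenced, with n = 4 per group per region (48 samples).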

[26] = Effect on Zfp286 gene expression in wildtype mouse hippocampus assessed as percent change in Reads Per kilo base per Million mapped reads at 1200 ppm administered as rodent chow starting from 1.5 months and measured after 7 months by RNA-Seq analysis (reference value: 85.126 to 114.292 %); format: functional; details: route po, time 5.5 months, 4015 h
Mus musculus [27] = experiment: Prevention of immune pathway related gene upregulation in 5XFAD mouse hippocampus assessed as percent change in Reads Per kilo base per Million mapped reads at 1200 ppm administered as rodent chow starting from 1.5 months and measured after 7 months by GO enrichment analysis; format: functional, tissue-based; details: route po, time 5.5 months
Mus musculus [28] = experiment: Antialzheimer activity in 5XFAD mouse assessed as pyroglutamte-3 immunoreactivity in thalamus at 1200 ppm administered as rodent chow for 24 weeks by immunolabeling based confocal microscopic analysis; format: functional, organism-based; details: route po

Chain of cGMP-dependent protein kinase 2 (Q13237 whole entry): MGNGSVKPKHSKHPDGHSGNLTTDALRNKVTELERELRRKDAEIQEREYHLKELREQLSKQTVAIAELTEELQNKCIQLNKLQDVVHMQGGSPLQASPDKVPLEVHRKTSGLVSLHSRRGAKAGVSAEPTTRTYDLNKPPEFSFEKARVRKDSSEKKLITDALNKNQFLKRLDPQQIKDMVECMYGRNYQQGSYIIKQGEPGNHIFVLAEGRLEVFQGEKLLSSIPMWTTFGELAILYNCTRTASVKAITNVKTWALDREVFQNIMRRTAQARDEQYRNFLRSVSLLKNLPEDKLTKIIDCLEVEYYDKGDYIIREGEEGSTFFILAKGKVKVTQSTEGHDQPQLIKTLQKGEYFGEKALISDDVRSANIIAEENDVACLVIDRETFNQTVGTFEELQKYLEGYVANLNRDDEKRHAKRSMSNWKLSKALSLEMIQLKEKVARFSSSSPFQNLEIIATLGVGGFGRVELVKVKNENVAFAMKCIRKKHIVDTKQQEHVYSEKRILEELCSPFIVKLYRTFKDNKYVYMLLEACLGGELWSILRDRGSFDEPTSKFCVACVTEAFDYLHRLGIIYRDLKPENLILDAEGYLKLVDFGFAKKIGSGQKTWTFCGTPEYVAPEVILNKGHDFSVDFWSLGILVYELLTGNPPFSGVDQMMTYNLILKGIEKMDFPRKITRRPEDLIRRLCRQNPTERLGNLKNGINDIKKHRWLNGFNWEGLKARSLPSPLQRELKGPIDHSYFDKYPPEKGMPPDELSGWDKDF
Chain of Activin receptor type-1B (P36896 whole entry): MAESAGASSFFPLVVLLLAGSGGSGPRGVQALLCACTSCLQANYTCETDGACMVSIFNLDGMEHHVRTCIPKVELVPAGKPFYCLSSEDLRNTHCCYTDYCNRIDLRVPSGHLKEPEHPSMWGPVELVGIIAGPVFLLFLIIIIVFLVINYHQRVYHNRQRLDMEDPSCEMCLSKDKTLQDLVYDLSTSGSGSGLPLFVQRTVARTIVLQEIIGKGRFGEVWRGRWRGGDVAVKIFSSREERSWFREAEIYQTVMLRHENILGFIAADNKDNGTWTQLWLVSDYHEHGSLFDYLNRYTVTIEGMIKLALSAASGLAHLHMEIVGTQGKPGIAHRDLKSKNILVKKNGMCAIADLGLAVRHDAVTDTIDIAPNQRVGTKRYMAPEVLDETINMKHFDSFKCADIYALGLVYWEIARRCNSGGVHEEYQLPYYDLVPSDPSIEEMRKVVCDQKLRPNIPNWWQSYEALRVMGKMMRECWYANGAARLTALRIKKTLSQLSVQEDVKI
Chain of Tyrosine-protein kinase Mer (Q12866 whole entry): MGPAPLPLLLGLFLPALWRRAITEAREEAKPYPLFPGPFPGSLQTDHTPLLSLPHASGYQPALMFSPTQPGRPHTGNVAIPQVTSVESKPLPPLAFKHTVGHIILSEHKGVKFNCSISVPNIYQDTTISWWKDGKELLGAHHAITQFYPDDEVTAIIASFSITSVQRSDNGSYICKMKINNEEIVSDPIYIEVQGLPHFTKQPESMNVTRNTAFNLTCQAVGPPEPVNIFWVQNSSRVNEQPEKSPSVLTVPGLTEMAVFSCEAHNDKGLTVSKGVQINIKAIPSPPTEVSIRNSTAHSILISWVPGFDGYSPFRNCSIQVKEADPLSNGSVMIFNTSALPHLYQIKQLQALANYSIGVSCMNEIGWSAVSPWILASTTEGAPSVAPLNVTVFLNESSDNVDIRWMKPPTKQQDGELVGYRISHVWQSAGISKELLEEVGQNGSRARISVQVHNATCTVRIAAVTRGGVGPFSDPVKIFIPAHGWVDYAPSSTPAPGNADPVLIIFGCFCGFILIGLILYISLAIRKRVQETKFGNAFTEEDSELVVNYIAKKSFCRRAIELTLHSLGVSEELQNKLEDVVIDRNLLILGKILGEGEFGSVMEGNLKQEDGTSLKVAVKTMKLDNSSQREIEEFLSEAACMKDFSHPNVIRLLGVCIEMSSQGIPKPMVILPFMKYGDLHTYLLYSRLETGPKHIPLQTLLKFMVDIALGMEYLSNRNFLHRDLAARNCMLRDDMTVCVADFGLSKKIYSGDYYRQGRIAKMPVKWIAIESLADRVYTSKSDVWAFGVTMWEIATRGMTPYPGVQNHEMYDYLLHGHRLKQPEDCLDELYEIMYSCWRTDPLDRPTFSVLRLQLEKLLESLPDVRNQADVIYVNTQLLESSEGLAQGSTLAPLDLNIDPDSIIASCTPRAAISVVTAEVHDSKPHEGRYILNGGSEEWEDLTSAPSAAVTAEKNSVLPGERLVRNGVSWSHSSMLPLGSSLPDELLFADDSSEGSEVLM
Chain of Rho-associated protein kinase 2 (O75116 whole entry): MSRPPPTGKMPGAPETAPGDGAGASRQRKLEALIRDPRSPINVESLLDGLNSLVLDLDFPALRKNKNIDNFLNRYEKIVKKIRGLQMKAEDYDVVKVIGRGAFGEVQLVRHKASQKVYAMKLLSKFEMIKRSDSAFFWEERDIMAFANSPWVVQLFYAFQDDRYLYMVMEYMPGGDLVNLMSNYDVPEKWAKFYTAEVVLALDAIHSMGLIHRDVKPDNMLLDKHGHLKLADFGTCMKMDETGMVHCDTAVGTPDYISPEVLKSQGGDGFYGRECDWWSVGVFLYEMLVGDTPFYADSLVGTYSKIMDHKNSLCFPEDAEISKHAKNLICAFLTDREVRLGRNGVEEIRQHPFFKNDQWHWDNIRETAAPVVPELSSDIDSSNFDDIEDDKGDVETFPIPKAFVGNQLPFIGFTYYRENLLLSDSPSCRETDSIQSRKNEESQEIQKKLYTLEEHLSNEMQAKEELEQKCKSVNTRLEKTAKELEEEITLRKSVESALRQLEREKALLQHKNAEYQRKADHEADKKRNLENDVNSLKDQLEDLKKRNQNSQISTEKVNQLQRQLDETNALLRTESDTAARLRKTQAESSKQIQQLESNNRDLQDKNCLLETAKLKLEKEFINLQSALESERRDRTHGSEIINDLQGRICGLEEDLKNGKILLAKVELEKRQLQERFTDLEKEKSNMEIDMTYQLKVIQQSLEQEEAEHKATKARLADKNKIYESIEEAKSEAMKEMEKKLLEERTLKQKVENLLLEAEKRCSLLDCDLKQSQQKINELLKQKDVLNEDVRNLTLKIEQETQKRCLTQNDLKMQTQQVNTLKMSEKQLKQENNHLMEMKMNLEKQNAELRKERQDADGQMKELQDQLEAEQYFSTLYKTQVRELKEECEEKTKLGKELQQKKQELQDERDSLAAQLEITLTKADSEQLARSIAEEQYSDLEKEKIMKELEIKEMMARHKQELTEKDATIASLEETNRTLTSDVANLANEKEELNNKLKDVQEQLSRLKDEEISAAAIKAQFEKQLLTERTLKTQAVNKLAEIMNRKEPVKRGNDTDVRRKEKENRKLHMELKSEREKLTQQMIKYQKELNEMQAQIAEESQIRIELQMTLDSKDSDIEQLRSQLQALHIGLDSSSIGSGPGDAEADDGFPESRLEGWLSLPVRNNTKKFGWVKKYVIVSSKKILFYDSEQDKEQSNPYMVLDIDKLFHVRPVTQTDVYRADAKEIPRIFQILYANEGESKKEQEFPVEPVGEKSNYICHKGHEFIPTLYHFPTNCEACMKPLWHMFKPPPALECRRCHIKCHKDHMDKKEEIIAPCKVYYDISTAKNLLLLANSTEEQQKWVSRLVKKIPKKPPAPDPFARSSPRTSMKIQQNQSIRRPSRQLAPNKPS
Chain of Calcium/calmodulin-dependent protein kinase type II subunit alpha (Q9UQM7 whole entry): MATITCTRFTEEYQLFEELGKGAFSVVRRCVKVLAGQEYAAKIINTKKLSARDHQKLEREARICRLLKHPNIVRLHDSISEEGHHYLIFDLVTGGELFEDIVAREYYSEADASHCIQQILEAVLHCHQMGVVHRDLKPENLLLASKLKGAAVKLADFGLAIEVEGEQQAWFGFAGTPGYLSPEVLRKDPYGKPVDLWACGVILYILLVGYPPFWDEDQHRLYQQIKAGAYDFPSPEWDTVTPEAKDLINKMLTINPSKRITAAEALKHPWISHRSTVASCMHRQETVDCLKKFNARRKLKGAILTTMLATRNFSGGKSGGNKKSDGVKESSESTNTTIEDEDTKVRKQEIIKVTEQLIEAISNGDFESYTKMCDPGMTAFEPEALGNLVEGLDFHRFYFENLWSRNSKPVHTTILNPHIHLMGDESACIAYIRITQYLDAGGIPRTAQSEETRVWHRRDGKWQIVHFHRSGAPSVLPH
Chain of Ribosomal protein S6 kinase alpha-1 (Q15418 whole entry): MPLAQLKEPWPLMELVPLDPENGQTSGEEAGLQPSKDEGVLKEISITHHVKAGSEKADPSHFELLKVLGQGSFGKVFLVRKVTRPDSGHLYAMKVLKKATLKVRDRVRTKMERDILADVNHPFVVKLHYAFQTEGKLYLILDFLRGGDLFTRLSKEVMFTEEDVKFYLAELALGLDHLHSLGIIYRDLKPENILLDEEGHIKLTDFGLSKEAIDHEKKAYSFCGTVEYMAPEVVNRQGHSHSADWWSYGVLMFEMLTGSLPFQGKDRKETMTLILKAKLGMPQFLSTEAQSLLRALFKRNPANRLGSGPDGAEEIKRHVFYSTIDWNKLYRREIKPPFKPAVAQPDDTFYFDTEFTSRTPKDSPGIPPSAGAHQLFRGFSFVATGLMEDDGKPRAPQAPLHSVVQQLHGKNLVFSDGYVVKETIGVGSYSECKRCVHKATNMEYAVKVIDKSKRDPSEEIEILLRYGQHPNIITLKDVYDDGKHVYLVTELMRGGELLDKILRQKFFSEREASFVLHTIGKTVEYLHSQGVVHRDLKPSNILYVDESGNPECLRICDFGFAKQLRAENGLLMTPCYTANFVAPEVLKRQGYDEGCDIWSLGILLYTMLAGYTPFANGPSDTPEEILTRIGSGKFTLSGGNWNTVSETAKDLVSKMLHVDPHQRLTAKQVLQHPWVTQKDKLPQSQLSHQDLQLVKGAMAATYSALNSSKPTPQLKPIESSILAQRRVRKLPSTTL

FC(F)(F)c1ccc(CNc2ccc(Cc3c[nH]c4ncc(Cl)cc34)cn2)cn1 [PEXIDARTINIB]
concentration at 2555 h [1]: 139 µM
concentration at 2555 h [2]: 5.6 µM

COc1ncc(F)cc1CNc1ccc(Cc2c[nH]c3ncc(C)cc23)c(F)n1 [PLX-5622]
IC50 (Aurora kinase C): 1000 nM
IC50 (Activin receptor type-1B): > 1000 nM
IC50 [3]: > 1000 nM
IC50 [4]: > 1000 nM
IC50 [5]: > 1000 nM
IC50 [6]: > 1000 nM
IC50 [7]: > 1000 nM
IC50 [8]: > 1000 nM
IC50 [9]: > 1000 nM
IC50 [10]: > 1000 nM
IC50 [11]: > 1000 nM
IC50 [12]: > 1000 nM
IC50 [13]: > 1000 nM
IC50 (Angiopoietin-1 receptor): > 1000 nM
IC50 [14]: > 1000 nM
half-life [15]: 2.3 h
Cmax [16]: 3630 ng/mL
Kp at 4320 h [17]: 0.26
Activity (Mus musculus [18]): 0
Time [19]: 90.5 s
Time [20]: 178.5 s
Flu intensity (Mus musculus [21]): 4280.692 a.u.
Activity [22]: 0.064 RPKM
Activity [23]: 0 RPKM
Activity [24]: 0 RPKM
Activity [25]: 0.239 RPKM
Activity [26]: 76.544%
Activity (Mus musculus [27]): Active
Activity (Mus musculus [28]): Active
